Assay results as given in ChEMBL document CHEMBL1150246, “Synthesis and activity of tetrapeptidic HTLV-I protease inhibitors possessing different P3-cap moieties” (Bioorg Med Chem, 2008).
Starred links: 1 amine or outer side, 2 acyl side, 3 side chain; linkers in the order of their positions; H or OH if unused. Non-standard residues stand in square brackets, D forms with d. Residues, ends and D or L forms follow the SMILES beside them. X1 = O=C([C@@H](O)[C@H](Cc1ccccc1)N[*:1])[*:2]

Experiments:
[1] = test system: Human immunodeficiency virus; assay: Inhibition of HIV protease at 50 nM
Protease = biological target: T1, Protease (Human T-lymphotropic virus 1, UniProt Q82323); assay: Inhibition of HTLV1 protease1; design: species or system Human T-cell leukemia virus type I
T1 sequence (Q82323 whole entry): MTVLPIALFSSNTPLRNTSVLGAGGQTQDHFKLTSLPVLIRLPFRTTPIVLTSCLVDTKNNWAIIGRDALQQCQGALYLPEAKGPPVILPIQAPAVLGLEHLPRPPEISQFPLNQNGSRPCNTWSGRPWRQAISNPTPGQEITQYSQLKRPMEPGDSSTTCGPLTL
In short: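 HTLV-I protease L40I mutant, which blocks autolysis and improves stability. Inhibition reported as IC50 with SEM in nM. Remaining assay steps follow an earlier published procedure.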

inhibition [1] [%]	IC50 (Protease) [nM]	SMILES
> 99	88.2	CCC(C)CC(=O)N[C@H](C(=O)N[C@H](C(=O)N[C@@H](Cc1ccccc1)[C@H](O)C(=O)N1CSC(C)(C)[C@H]1C(=O)NCC(C)C)C(C)(C)C)c1ccccc1 (stereo not given in full)
> 99	92	CCCCC(=O)N[C@H](C(=O)N[C@H](C(=O)N[C@@H](Cc1ccccc1)[C@H](O)C(=O)N1CSC(C)(C)[C@H]1C(=O)NCC(C)C)C(C)(C)C)c1ccccc1
> 99	104	CCCC(=O)N[C@H](C(=O)N[C@H](C(=O)N[C@@H](Cc1ccccc1)[C@H](O)C(=O)N1CSC(C)(C)[C@H]1C(=O)NCC(C)C)C(C)(C)C)c1ccccc1
> 99	80.4	CCC(C)(C)C(=O)N[C@H](C(=O)N[C@H](C(=O)N[C@@H](Cc1ccccc1)[C@H](O)C(=O)N1CSC(C)(C)[C@H]1C(=O)NCC(C)C)C(C)(C)C)c1ccccc1
> 99	107	CC(=O)N[C@H](C(=O)N[C@H](C(=O)N[C@@H](Cc1ccccc1)[C@H](O)C(=O)N1CSC(C)(C)[C@H]1C(=O)NCC(C)C)C(C)(C)C)c1ccccc1
> 99	105	CCC(=O)N[C@H](C(=O)N[C@H](C(=O)N[C@@H](Cc1ccccc1)[C@H](O)C(=O)N1CSC(C)(C)[C@H]1C(=O)NCC(C)C)C(C)(C)C)c1ccccc1
> 99	83.3	CC(C)CNC(=O)[C@H]1N(C(=O)[C@@H](O)[C@H](Cc2ccccc2)NC(=O)[C@@H](NC(=O)[C@@H](NC(=O)CC(C)(C)C)c2ccccc2)C(C)(C)C)CSC1(C)C
> 99	96.9	CC(C)CNC(=O)[C@H]1N(C(=O)[C@@H](O)[C@H](Cc2ccccc2)NC(=O)[C@@H](NC(=O)[C@@H](NC(=O)C2CC2)c2ccccc2)C(C)(C)C)CSC1(C)C
> 99	84.2	CCCC(C)C(=O)N[C@H](C(=O)N[C@H](C(=O)N[C@@H](Cc1ccccc1)[C@H](O)C(=O)N1CSC(C)(C)[C@H]1C(=O)NCC(C)C)C(C)(C)C)c1ccccc1 (stereo not given in full)
> 99	98.2	CC(C)CNC(=O)[C@H]1N(C(=O)[C@@H](O)[C@H](Cc2ccccc2)NC(=O)[C@@H](NC(=O)[C@@H](NC(=O)C2CCCCC2)c2ccccc2)C(C)(C)C)CSC1(C)C
> 99	82.8	CC(C)CNC(=O)[C@H]1N(C(=O)[C@@H](O)[C@H](Cc2ccccc2)NC(=O)[C@@H](NC(=O)[C@@H](NC(=O)C(C)(C)C)c2ccccc2)C(C)(C)C)CSC1(C)C
–	159	CSCC[C@H](NC(=O)[C@@H](NC(=O)[C@@H]1CCCN1C(=O)[C@@H](O)[C@H](Cc1ccccc1)NC(=O)[C@@H](NC(=O)[C@H](CCC(N)=O)NC(=O)[C@@H]1CCCN1)C(C)C)C(C)C)C(=O)N[C@@H](Cc1cnc[nH]1)C(=O)O (H-PQV[X1]PVMH-OH)
> 99	332	CC(C)CNC(=O)[C@H]1N(C(=O)[C@@H](O)[C@H](Cc2ccccc2)NC(=O)[C@@H](NC(=O)[C@@H](N)c2ccccc2)C(C)(C)C)CSC1(C)C
> 99	93.5	CC(C)CNC(=O)[C@H]1N(C(=O)[C@@H](O)[C@H](Cc2ccccc2)NC(=O)[C@@H](NC(=O)[C@@H](NC(=O)C(C)C)c2ccccc2)C(C)(C)C)CSC1(C)C
> 99	102	CC(C)CNC(=O)[C@H]1N(C(=O)[C@@H](O)[C@H](Cc2ccccc2)NC(=O)[C@@H](NC(=O)[C@@H](NC(=O)CC(C)C)c2ccccc2)C(C)(C)C)CSC1(C)C
> 99	96.5	CC(C)CCC(=O)N[C@H](C(=O)N[C@H](C(=O)N[C@@H](Cc1ccccc1)[C@H](O)C(=O)N1CSC(C)(C)[C@H]1C(=O)NCC(C)C)C(C)(C)C)c1ccccc1
> 99	79.2	CC(C)CNC(=O)[C@H]1N(C(=O)[C@@H](O)[C@H](Cc2ccccc2)NC(=O)[C@@H](NC(=O)[C@@H](NC(=O)c2ccccc2)c2ccccc2)C(C)(C)C)CSC1(C)C
> 99	105	CC(C)CNC(=O)[C@H]1N(C(=O)[C@@H](O)[C@H](Cc2ccccc2)NC(=O)[C@@H](NC(=O)[C@@H](NC(=O)CCc2ccccc2)c2ccccc2)C(C)(C)C)CSC1(C)C
